# Active and inactive are the calls of the source.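 The calls were made as follows, unless noted: active = viability at or under a set limit in both replicates, limit being median viability minus 3 SD (cut at about 48% in these data, passing the limit was not always enough); inconclusive = at or under the limit in just one replicate; inactive = at or above the limit in both replicates.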
# What was measured:
# [1] = Her2 expression decrease, cell viability multiplex – SKBR3 breast tumor cells, AlphaScreen, ATP viability, primary screen (AID 461;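 active = Her2 level under about 52% in both replicate screens, with viability over 70% of control, limit read from the data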;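 as to Her2 level: lower value means less Her2 protein in the cells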;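 as to viability: percent of carrier control wells set as 100% viability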); details: SKBR3 Her2 protein level, 18-24 h, measured here: SKBR3 viability, ATP luminescence, at 10 µM
# [2] = target: Receptor tyrosine-protein kinase erbB-2 (Homo sapiens) (UniProt P04626); assay: as above; details: 18-24 h, at 10 µM, stronger effect = lower value
# Receptor tyrosine-protein kinase erbB-2 (Homo sapiens), sequence (P04626 whole entry, looked up): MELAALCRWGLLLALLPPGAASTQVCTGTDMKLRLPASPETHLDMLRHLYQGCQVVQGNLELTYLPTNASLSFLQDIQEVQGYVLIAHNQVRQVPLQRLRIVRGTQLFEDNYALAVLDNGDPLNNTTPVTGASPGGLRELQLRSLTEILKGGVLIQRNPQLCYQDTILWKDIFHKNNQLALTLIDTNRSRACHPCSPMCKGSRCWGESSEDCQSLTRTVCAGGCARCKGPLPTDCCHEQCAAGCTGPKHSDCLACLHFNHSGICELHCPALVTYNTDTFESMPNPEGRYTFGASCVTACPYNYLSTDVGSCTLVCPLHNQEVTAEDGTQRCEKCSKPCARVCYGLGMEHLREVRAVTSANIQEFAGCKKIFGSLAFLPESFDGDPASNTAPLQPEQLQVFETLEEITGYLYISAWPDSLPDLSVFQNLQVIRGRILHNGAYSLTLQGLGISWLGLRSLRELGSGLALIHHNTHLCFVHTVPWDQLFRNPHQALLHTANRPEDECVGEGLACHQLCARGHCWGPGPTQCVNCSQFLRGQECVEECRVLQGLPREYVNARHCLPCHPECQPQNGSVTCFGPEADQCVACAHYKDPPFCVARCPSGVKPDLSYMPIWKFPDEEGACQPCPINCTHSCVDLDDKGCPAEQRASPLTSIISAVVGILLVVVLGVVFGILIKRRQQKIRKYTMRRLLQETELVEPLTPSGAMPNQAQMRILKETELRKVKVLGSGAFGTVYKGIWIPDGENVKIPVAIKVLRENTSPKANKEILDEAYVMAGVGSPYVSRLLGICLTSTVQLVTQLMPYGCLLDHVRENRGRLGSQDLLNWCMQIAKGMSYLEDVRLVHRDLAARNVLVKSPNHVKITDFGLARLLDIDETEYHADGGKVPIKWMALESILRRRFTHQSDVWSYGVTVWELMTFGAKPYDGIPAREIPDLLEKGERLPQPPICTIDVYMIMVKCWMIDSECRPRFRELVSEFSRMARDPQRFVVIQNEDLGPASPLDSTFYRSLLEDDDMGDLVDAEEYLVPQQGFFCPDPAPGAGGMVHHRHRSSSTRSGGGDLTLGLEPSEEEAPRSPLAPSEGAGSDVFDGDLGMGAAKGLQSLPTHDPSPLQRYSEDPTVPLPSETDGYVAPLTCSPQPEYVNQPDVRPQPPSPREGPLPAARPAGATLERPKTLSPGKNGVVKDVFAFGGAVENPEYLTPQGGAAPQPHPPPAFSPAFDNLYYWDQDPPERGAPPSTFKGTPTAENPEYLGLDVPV
# [3] = reduced viability of SK-BR-3 breast cancer cells – cell-based, 24 h, human, pilot screen (AID 572;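 active = viability at or below 10% of carrier control in both of two separate runs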;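 also: compound exposure lasted between 18 and 24 h rather than exactly 24 h; 100% = carrier-treated control wells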); details: SK-BR-3 viability, CellTiter-Glo luminescence, at 10 µM, stronger effect = lower value
# [4] = HUVEC growth inhibition – cell-based, human, primary screen (AID 575;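 active = viability at or below 30% in both replicate assays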;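 also: 100% = median of untreated cell wells with 0.1% DMSO on each plate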); details: HUVEC proliferation, CellTiter-Glo luminescence, 72 h; at 10 µM; stronger effect = lower value
# Outline: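 Assay system: Primary human umbilical vein endothelial cells | Quantity: 1250 cells per well | Medium: Supplemented EBM, 2% fetal bovine serum | Detection: CellTiter-Glo luminescence measuring cellular ATP | Read-out: % viability vs DMSO wells | Plate: Collagen-coated 384-well format | Times: 72 h exposure, 37 °C, 5% CO2, 30 min RT equilibration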
# [5] = H69AR cell proliferation blockers – human, duplicate replicates, primary screen (AID 580); details: H69AR lung tumor cells viability, ATP luminescence, 72 h; at 10 µM; stronger effect = lower value;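 also: 100% = mean luminescence of untreated wells and 0% = no signal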
# [6] = MRP1 drug-resistance reversers in H69AR cells – cell-based, doxorubicin co-treatment, pilot screen (AID 601;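 active = viability loss from added drug above about 55%, and viability with drug at most 40%, in both replicates, limit read from the data, passing the limit was not always enough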); details: CellTiter-Glo, 72 h, at 10 µM; for differential viability (reversal): stronger effect = higher value
# [7] = yeast transport mutant growth inhibition pilot in 384-well plates, post-Golgi transport modulator project (AID 636; in the data active = inhibition above about 31%); details: absorbance 615 nm, about 18 h, stronger effect = higher value
# [8] = growth suppression of yeast trafficking mutant, preliminary HTS, modulators of trafficking downstream of Golgi apparatus project, 1536-format plate, OD 615 nm (AID 637; in the data active = inhibition above about 30%); details: yeast transport mutant growth, absorbance 615 nm, 18 h; stronger effect = higher value
# [9] = H69AR cells + 2 uM doxorubicin, measured here: viability with 2 uM doxorubicin, stronger effect = lower value
# [10] = H69AR cells, compound alone cytotoxicity
SMILES,viability [1] [%],Her2 level [2],viability [3],viability [4],viability [5],differential viability (reversal) ([6]; H69AR cells + 2 uM doxorubicin),"viability [6, 9] [%]","viability [6, 10] [%]",inhibition [7],inhibition [8]
COc1ccc(CCn2c(NCCCN3CCOCC3)nc3c2c(=O)[nH]c(=O)n3C)cc1,84.5,86% (inactive),84.5% (inactive),76.6% (inactive),87.3% (inactive),0.365% (inactive),86.9,87.3,4.13% (inactive),30.3% (active)
Cc1ccc(S(=O)(=O)N[C@@H](C)C(=O)N2CCC(C(=O)N3CCC[C@H]3C(=O)O)CC2)cc1,98,100% (inactive),98% (inactive),88.7% (inactive),102% (inactive),8.07% (inactive),93.6,102,-4.4% (inactive),1.31% (inactive)
Cc1cccc(N2C(=O)CC(N3CCN(Cc4ccc(Cl)cc4)CC3)C2=O)c1 (stereo not given),104,100% (inactive),104% (inactive),94.7% (inactive),99.2% (inactive),12.2% (inactive),86.9,99.2,-3.87% (inactive),0.82% (inactive)
O=C(Cn1nc(-c2ccc3c(c2)OCCO3)ccc1=O)Nc1ccc(N2CCOCC2)cc1,94,108% (inactive),94% (inactive),112% (inactive),110% (inactive),16.4% (inactive),93.2,110,-3.03% (inactive),0.17% (inactive)
CN(c1ccccc1C(N)=O)S(=O)(=O)c1ccccc1,105,86% (inactive),105% (inactive),101% (inactive),92.7% (inactive),7.05% (inactive),85.7,92.7,-6.53% (inactive),-0.48% (inactive)
CC(C(=O)N1CCc2ccccc21)N1CCc2ccccc2C1 (stereo not given),82,79% (inactive),82% (inactive),93.7% (inactive),91.6% (inactive),-10.2% (inactive),102,91.6,-0.53% (inactive),-3.11% (inactive)
O=C(O)c1c(Cl)c(Cl)c(Cl)c(Cl)c1C(=O)N1CCOCC1,109,90% (inactive),109% (inactive),106% (inactive),95.7% (inactive),2.91% (inactive),92.8,95.7,-5.97% (inactive),0.16% (inactive)
CC1=C(C#N)C(=O)NC(C)(C)C1,114,102% (inactive),114% (inactive),91.8% (inactive),89.3% (inactive),3.02% (inactive),86.3,89.3,-6% (inactive),1.8% (inactive)
O=C(CN1C(=O)C2C3C=CC(C3)C2C1=O)NCc1ccc2c(c1)OCO2 (stereo not given),102,109% (inactive),102% (inactive),97.9% (inactive),98.2% (inactive),8.13% (inactive),90.1,98.2,-1.43% (inactive),-7.78% (inactive)
CC(C)C1C2=C(CC(C)(C)CC2=O)ON1c1ccccc1 (stereo not given),90,90% (inactive),90% (inactive),95.8% (inactive),93% (inactive),-2.63% (inactive),95.7,93,-1.6% (inactive),-0.48% (inactive)
CC(c1ccccc1)N1C(=O)c2ccc(C(=O)NCc3ccco3)cc2C1=O (stereo not given),104,84% (inactive),104% (inactive),93.6% (inactive),95.7% (inactive),5.55% (inactive),90.1,95.7,-3.16% (inactive),-4.92% (inactive)
Cc1c(C(=O)NCCC2=CCCCC2)oc2ccc(S(=O)(=O)N3CCC4(CC3)OCCO4)cc12,94.5,104% (inactive),94.5% (inactive),49.1% (inactive),48.1% (active),-4.29% (inactive),52.4,48.1,-10.8% (inactive),-11.5% (inactive)
O=C(c1ccc(COc2c(F)c(F)c(F)c(F)c2F)o1)N1CCOCC1,111,98.5% (inactive),111% (inactive),100% (inactive),88% (inactive),7.68% (inactive),80.3,88,-5.81% (inactive),6.98% (inactive)
CN1CCN(S(=O)(=O)c2ccc(Sc3nnc(-c4cccs4)n3-c3ccccc3)nc2)CC1,120,87.5% (inactive),120% (inactive),89.4% (inactive),85.7% (inactive),3.53% (inactive),82.2,85.7,-5.27% (inactive),-10% (inactive)
CCn1c(SCC(=O)Nc2nnc(C)s2)nnc1-c1ccncc1,112,76% (inactive),112% (inactive),107% (inactive),95.5% (inactive),4.15% (inactive),91.4,95.5,-7.43% (inactive),6.17% (inactive)
O=c1[nH]c2sc3c(c2c2nncn12)CCCC3,136,114% (inactive),136% (inactive),76.4% (inactive),100% (inactive),7.53% (inactive),92.7,100,-6.16% (inactive),2.54% (inactive)

# — PubChem BioAssay
